{"source": "paper PMC10092221", "about": "(Journal of Clinical Pharmacology, 2022)", "key": {"[1]": {"assay": "Capmatinib/CMN288 pharmacokinetics, inhibition cohort", "assay_type": "in vivo, human (healthy subjects)", "conditions": "inhibition cohort, healthy subjects, plasma", "procedure,_shortened": "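Inhibition cohort of healthy subjects (n = 27): a single fasted oral 200 mg dose on day 1, then a 4-day washout. Itraconazole 200 mg was given daily on days 5–14, and 200 mg test compound was dosed 1 h after the sixth itraconazole dose (day 10). Plasma was sampled serially to 96 h after each dose and assayed by validated LC-MS/MS (LLOQ ≈1.0 ng/mL). Test/reference ratios are antilogged point estimates with 2-sided 90%CIs.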"}, "[2]": {"assay": "Capmatinib/CMN288 pharmacokinetics, induction cohort", "assay_type": "in vivo, human (healthy subjects)", "conditions": "induction cohort, healthy subjects, plasma", "procedure,_shortened": "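Healthy subjects (induction cohort, n = 26) received a single fasted oral 400 mg dose on day 1, then a 4-day washout. Rifampicin 600 mg was given daily on days 5–13, with 400 mg test compound coadministered with the sixth dose on day 10. Serial plasma was drawn to 72 h after each dose and frozen <–70°C. Parent and metabolite were measured by validated LC-MS/MS (LLOQ ≈1.0 ng/mL). Ratios are antilogged 90%CIs.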"}, "[3]": {"conditions": "single oral capmatinib 200 mg + itraconazole 200 mg/day"}, "[4]": {"conditions": "single oral capmatinib 200 mg alone"}, "[5]": {"conditions": "single oral capmatinib 400 mg + rifampicin 600 mg/day"}, "[6]": {"conditions": "single oral capmatinib 400 mg alone"}}}
{"smiles": "CNC(=O)c1ccc(-c2nn3c(Cc4ccc5ncccc5c4)cnc3[nH]c2=O)cc1F", "note": "[CMN288]", "values": [{"measurement": "CMN288 AUCinf, geometric mean (geometric CV%)", "setting": "[1]; [3]", "value": "4290 (42.3) ng · h/mL"}, {"measurement": "CMN288 AUCinf, mean (CV%)", "setting": "[1]; [3]", "value": "4600 (35.7) ng · h/mL"}, {"measurement": "CMN288 AUClast, geometric mean (geometric CV%)", "setting": "[1]; [3]", "value": "4260 (43.2) ng · h/mL"}, {"measurement": "CMN288 AUClast, mean (CV%)", "setting": "[1]; [3]", "value": "4570 (36.0) ng · h/mL"}, {"measurement": "CMN288 Cmax, geometric mean (geometric CV%)", "setting": "[1]; [3]", "value": "590 (63.8) ng/mL"}, {"measurement": "CMN288 Cmax, mean (CV%)", "setting": "[1]; [3]", "value": "682 (50.8) ng/mL"}, {"measurement": "CMN288 tmax, median (range)", "setting": "[1]; [3]", "value": "2.00 (0.983–4.01) h"}, {"measurement": "MR (AUCinf), metabolite-to-parent drug ratio, mean (CV%)", "setting": "[1]; [3]", "value": "0.572 (25.1)"}, {"measurement": "MR (AUClast), metabolite-to-parent drug ratio, mean (CV%)", "setting": "[1]; [3]", "value": "0.570 (25.6)"}, {"measurement": "MR (Cmax), metabolite-to-parent drug ratio, mean (CV%)", "setting": "[1]; [3]", "value": "0.462 (29.2)"}, {"measurement": "CMN288 AUCinf, geometric mean (geometric CV%)", "setting": "[1]; [4]", "value": "3640 (36.6) ng · h/mL"}, {"measurement": "CMN288 AUCinf, mean (CV%)", "setting": "[1]; [4]", "value": "3870 (35.5) ng · h/mL"}, {"measurement": "CMN288 AUClast, geometric mean (geometric CV%)", "setting": "[1]; [4]", "value": "3580 (37.6) ng · h/mL"}, {"measurement": "CMN288 AUClast, mean (CV%)", "setting": "[1]; [4]", "value": "3810 (36.2) ng · h/mL"}, {"measurement": "CMN288 Cmax, geometric mean (geometric CV%)", "setting": "[1]; [4]", "value": "665 (48.7) ng/mL"}, {"measurement": "CMN288 Cmax, mean (CV%)", "setting": "[1]; [4]", "value": "736 (47.0) ng/mL"}, {"measurement": "CMN288 tmax, median (range)", "setting": "[1]; [4]", "value": "1.01 (0.968–6.02) h"}, {"measurement": "MR (AUCinf), metabolite-to-parent drug ratio, mean (CV%)", "setting": "[1]; [4]", "value": "0.699 (25.4)"}, {"measurement": "MR (AUClast), metabolite-to-parent drug ratio, mean (CV%)", "setting": "[1]; [4]", "value": "0.685 (27.5)"}, {"measurement": "MR (Cmax), metabolite-to-parent drug ratio, mean (CV%)", "setting": "[1]; [4]", "value": "0.533 (30.5)"}, {"measurement": "CMN288 AUCinf, geometric mean (geometric CV%)", "setting": "[2]; [5]", "value": "5110 (31.9) ng · h/mL"}, {"measurement": "CMN288 AUCinf, mean (CV%)", "setting": "[2]; [5]", "value": "5360 (32.1) ng · h/mL"}, {"measurement": "CMN288 AUClast, geometric mean (geometric CV%)", "setting": "[2]; [5]", "value": "5070 (32.3) ng · h/mL"}, {"measurement": "CMN288 AUClast, mean (CV%)", "setting": "[2]; [5]", "value": "5320 (32.5) ng · h/mL"}, {"measurement": "CMN288 Cmax, geometric mean (geometric CV%)", "setting": "[2]; [5]", "value": "1570 (39.8) ng/mL"}, {"measurement": "CMN288 Cmax, mean (CV%)", "setting": "[2]; [5]", "value": "1690 (38.1) ng/mL"}, {"measurement": "CMN288 tmax, median (range)", "setting": "[2]; [5]", "value": "0.998 (0.924–3.00) h"}, {"measurement": "MR (AUCinf), metabolite-to-parent drug ratio, mean (CV%)", "setting": "[2]; [5]", "value": "1.37 (26.0)"}, {"measurement": "MR (AUClast), metabolite-to-parent drug ratio, mean (CV%)", "setting": "[2]; [5]", "value": "1.35 (25.0)"}, {"measurement": "MR (Cmax), metabolite-to-parent drug ratio, mean (CV%)", "setting": "[2]; [5]", "value": "1.17 (28.9)"}, {"measurement": "CMN288 AUCinf, geometric mean (geometric CV%)", "setting": "[2]; [6]", "value": "7420 (28.4) ng · h/mL"}, {"measurement": "CMN288 AUCinf, mean (CV%)", "setting": "[2]; [6]", "value": "7710 (30.1) ng · h/mL"}, {"measurement": "CMN288 AUClast, geometric mean (geometric CV%)", "setting": "[2]; [6]", "value": "7310 (28.4) ng · h/mL"}, {"measurement": "CMN288 AUClast, mean (CV%)", "setting": "[2]; [6]", "value": "7600 (30.2) ng · h/mL"}, {"measurement": "CMN288 Cmax, geometric mean (geometric CV%)", "setting": "[2]; [6]", "value": "1500 (41.4) ng/mL"}, {"measurement": "CMN288 Cmax, mean (CV%)", "setting": "[2]; [6]", "value": "1610 (39.2) ng/mL"}, {"measurement": "CMN288 tmax, median (range)", "setting": "[2]; [6]", "value": "0.994 (0.957–3.00) h"}, {"measurement": "MR (AUCinf), metabolite-to-parent drug ratio, mean (CV%)", "setting": "[2]; [6]", "value": "0.634 (25.2)"}, {"measurement": "MR (AUClast), metabolite-to-parent drug ratio, mean (CV%)", "setting": "[2]; [6]", "value": "0.627 (25.1)"}, {"measurement": "MR (Cmax), metabolite-to-parent drug ratio, mean (CV%)", "setting": "[2]; [6]", "value": "0.492 (30.8)"}]}
